Data: ChEMBL document CHEMBL1144433, “1-Amino-1,2,3,4-tetrahydronaphthalene-2-carboxylic acid as a Tic mimetic: application in the synthesis of potent human melanocortin-4 receptor selective agonists” (Bioorg Med Chem Lett, 2005)

Tests used:
[1] = biological target: Melanocortin receptor 3 (Homo sapiens, UniProt P41968); experiment: Concentration required for 50% inhibition by displacement of [125I]NDP-alpha-MSH of human MC3R expressed in CHO cells; type: cell-based
[2] = biological target: Melanocortin receptor 5 (Homo sapiens, UniProt P33032); experiment: Concentration required for 50% inhibition by displacement of [125I]NDP-alpha-MSH of human MC5R expressed in CHO cells; type: cell-based
Method in brief: (§1)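 Competition binding against [125I]-NDP-α-MSH at human melanocortin receptors expressed in CHO cells. Values are means ± standard error from at least three determinations.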

[3] = biological target: Melanocortin receptor 4 (Homo sapiens, UniProt P32245); experiment: Concentration required for 50% inhibition by displacement of [125I]NDP-alpha-MSH of human MC4R expressed in CHO cells; type: cell-based; method in brief: as §1
[4] = biological target: Melanocyte-stimulating hormone receptor (Homo sapiens, UniProt Q01726); experiment: Concentration required for 50% inhibition by displacement of [125I]NDP-alpha-MSH of human MC1R expressed in CHO cells; type: cell-based
[5] = Pharmacokinetic parameter hal life studied in rat; type: ADME, organism-based; details: in vivo
Method in brief: (§2)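 Sprague–Dawley rats were dosed with a EtOH/PEG/water (1:4:5) solution, 1 mg/kg iv and 4 mg/kg po. F, clearance, Vdss and t1/2 were derived from these doses.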

[6] = Pharmacokinetic parameter max half life studied in dog; type: ADME, organism-based, Canis lupus familiaris; details: in vivo
Method in brief: (§3)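 Beagle dogs were dosed with a solution in EtOH/PEG/water (1:4:5), 0.5 mg iv and 2.0 mg/kg po. F, clearance, Vdss, t1/2 and tmax were derived from these doses.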

[7] = Pharmacokinetic parameter F studied in rat; type: ADME, organism-based; details: in vivo; method in brief: as §2
[8] = Pharmacokinetic parameter Vdss studied in dog; type: ADME, organism-based, Canis lupus familiaris; details: in vivo, read-out: Vdss; method in brief: as §3
[9] = Pharmacokinetic parameter F studied in dog; type: ADME, organism-based, Canis lupus familiaris; details: in vivo; method in brief: as §3
[10] = Pharmacokinetic parameter Cl(clearance) studied in rat; type: ADME, organism-based; details: in vivo; method in brief: as §2
[11] = Pharmacokinetic parameter Cl(clearance) studied in dog; type: ADME, organism-based, Canis lupus familiaris; details: in vivo; method in brief: as §3
[12] = Pharmacokinetic parameter Vdss studied in rat; type: ADME, organism-based; details: in vivo, read-out: Vdss; method in brief: as §2
[13] = Pharmacokinetic parameter hal life studied in dog; type: ADME, organism-based, Canis lupus familiaris; details: in vivo; method in brief: as §3

Melanocortin receptor 3, sequence (P41968 whole entry): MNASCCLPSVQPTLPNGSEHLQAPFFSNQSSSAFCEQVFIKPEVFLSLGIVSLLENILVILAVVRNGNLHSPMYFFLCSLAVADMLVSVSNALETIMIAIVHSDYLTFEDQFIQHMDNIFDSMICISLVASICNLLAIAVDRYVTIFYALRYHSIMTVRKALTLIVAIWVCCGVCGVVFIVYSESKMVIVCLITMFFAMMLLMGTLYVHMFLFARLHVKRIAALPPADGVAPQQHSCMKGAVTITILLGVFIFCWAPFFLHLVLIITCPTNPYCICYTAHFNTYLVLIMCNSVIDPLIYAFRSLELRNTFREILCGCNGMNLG
Melanocyte-stimulating hormone receptor, sequence (Q01726 whole entry): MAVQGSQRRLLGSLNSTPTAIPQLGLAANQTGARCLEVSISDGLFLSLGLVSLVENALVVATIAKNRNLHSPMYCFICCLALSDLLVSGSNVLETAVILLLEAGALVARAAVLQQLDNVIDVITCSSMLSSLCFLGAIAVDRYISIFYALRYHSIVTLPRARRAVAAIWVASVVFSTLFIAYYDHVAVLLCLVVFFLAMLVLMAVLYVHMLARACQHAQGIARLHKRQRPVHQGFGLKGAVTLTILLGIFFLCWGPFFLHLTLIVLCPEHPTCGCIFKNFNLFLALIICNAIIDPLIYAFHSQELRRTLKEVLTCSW
Melanocortin receptor 5, sequence (P33032 whole entry): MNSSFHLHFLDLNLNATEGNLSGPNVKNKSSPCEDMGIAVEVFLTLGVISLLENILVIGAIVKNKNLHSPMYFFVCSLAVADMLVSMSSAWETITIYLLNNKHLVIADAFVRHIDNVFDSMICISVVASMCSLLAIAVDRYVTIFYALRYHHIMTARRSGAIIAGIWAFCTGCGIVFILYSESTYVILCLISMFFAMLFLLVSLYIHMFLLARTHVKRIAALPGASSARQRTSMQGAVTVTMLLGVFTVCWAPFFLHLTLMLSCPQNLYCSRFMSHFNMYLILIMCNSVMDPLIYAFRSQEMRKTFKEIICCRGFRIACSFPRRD
Melanocortin receptor 4, sequence (P32245 whole entry): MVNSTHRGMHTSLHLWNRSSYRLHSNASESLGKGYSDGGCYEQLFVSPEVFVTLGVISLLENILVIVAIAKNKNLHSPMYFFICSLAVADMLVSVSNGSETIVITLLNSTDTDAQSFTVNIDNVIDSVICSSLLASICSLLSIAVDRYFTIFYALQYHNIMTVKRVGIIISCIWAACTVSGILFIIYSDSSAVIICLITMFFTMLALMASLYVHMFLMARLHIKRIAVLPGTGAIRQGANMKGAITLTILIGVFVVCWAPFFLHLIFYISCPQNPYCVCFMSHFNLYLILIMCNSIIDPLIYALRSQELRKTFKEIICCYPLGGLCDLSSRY

Row | Structure (SMILES) | IC50 [1] | IC50 [2] | IC50 [3] | IC50 [4] | half-life [5] | Tmax [6] | bioavailability [7] | Vd [8] | bioavailability [9] | clearance [10] | clearance [11] | Vd [12] | half-life [13]
1 | CC(C)(C)NC(=O)C1(C2CCCCC2)CCN(C(=O)[C@@H](Cc2ccc(Cl)cc2)NC(=O)[C@@H]2CCc3ccccc3[C@@H]2N)CC1 | 32 nM | 24 nM | 0.77 nM | 980 nM |  |  |  |  |  |  |  |  | 
2 | CC(C)(C)NC(=O)C1(C2CCCCC2)CCN(C(=O)[C@@H](Cc2ccc(Cl)cc2)NC(=O)[C@H]2CCc3ccccc3[C@H]2N)CC1 | 120 nM | 64 nM | 0.37 nM | 530 nM | 2 h | 2 h | 11% | 2.9 L/kg | 42% | 35 mL/min/kg | 11 mL/min/kg | 3.9 L/kg | 3.4 h
3 | CC(C)(C)NC(=O)C1(C2CCCCC2)CCN(C(=O)[C@@H](Cc2ccc(Cl)cc2)NC(=O)C2Cc3ccccc3C2N)CC1 (some centres undefined) | 83 nM | 34 nM | 1.9 nM | 1400 nM |  |  |  |  |  |  |  |  | 
4 | CC(C)(C)NC(=O)C1(C2CCCCC2)CCN(C(=O)[C@@H](Cc2ccc(Cl)cc2)NC(=O)[C@H]2CCc3ccccc3[C@@]2(C)N)CC1 | 170 nM | 31 nM | 1.1 nM | 620 nM |  |  |  |  |  |  |  |  | 
5 | CC(C)(C)NC(=O)C1(C2CCCCC2)CCN(C(=O)[C@@H](Cc2ccc(Cl)cc2)NC(=O)C2CCCc3ccccc3C2N)CC1 (some centres undefined) | 97 nM | 54 nM | 1.1 nM | 220 nM |  |  |  |  |  |  |  |  | 
